ChEMBL document CHEMBL1138522, “A novel small-molecule inhibitor of the avian influenza H5N1 virus determined through computational screening against the neuraminidase” (J Med Chem, 2009)
Calls of active or inactive are those of the source. The calls are words filed in the database; no cut-off is given here. Residues, ends and D or L forms follow the SMILES beside them. *: point of attachment. Cbz = O=C(OCc1ccccc1)*

How the values were obtained:
Influenza A virus [1] = test: Antiviral activity against influenza A virus H1N1 A/HK/54/98 in MDCK cells assessed as inhibition of viral replication after 48 hrs by hemagglutinination assay; type: functional, organism-based
Outline: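 H1N1 A/HK/54/98 infected MDCK cells at moi 2 for 30 min, then washed once with PBS. Cells were refed with serum-free medium containing TPCK-trypsin plus compound. Supernatant was collected 48 h post-infection and viral titre was read by hemagglutination assay.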

MDCK = test: Cytotoxicity against MDCK cells after 48 hrs by MTT assay; type: cell-based, Canis lupus familiaris; settings: dog
Outline: (§1)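 Primary human blood macrophages or MDCK cells were incubated 48 h with DMSO-dissolved compound; viability by MTT assay. DMSO-treated cells served as solvent controls.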

Influenza A virus [2] = test: Antiviral activity against Influenza A virus (A/Viet Nam/1203/2004(H5N1)) in MDCK cells assessed as inhibition of viral replication after 48 hrs by hemagglutinination assay; type: functional, organism-based
[3] = Cytotoxicity against primary human blood macrophages after 48 hrs by MTT assay; type: cell-based; settings: macrophage; outline: as §1
Influenza A virus [4] = test: Antiviral activity against Influenza A virus (A/Viet Nam/1203/2004(H5N1)) in MDCK cells assessed as inhibition of viral replication at 100 uM after 18 hrs by transmission electron microscopy; type: functional, organism-based
[5] = biological target: Neuraminidase (Influenza A virus) (UniProt B4URF0); test: Inhibition of influenza A virus H1N1 neuraminidase catalytic activity at 100 uM
Outline: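 Chemiluminescent NA-Star kit using H1N1 virus (TCID50 2 × 10^7/mL, diluted 5-fold) as enzyme source. Virus was preincubated with compound, in triplicate, 20 min at 37 °C. 1:1000-diluted substrate was then added for 30 min at room temperature, followed by accelerator and an immediate luminescence read.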

Mus musculus = test: Toxicity in mouse assessed as survival up to 400 mg/kg; type: organism-based; set-up: dose 400 mg/kg; settings: in vivo
Influenza A virus [6] = test: Antiviral activity against influenza A virus H1N1 A/HK/54/98 in MDCK cells assessed as inhibition of viral replication at 100 uM after 18 hrs by transmission electron microscopy; type: functional, organism-based
Outline: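 MDCK cells were infected with H1N1 at moi 2, then treated with compound at 100 µM, with DMSO controls. At 18 h post-infection, cells were fixed in 2.5% glutaraldehyde in 0.1 M cacodylate (pH 7.4), post-fixed in 1% osmium tetroxide, and embedded in epoxy. 100 nm sections were examined by TEM for surface virions.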

Influenza A virus [7] = test: Antiviral activity against Influenza A virus (A/Viet Nam/1203/2004(H5N1)) in MDCK cells assessed as inhibition of virus-induced cytopathic effect after 48 hrs by crystal violet staining; type: functional, organism-based
Influenza A virus [8] = test: Antiviral activity against influenza A virus H1N1 A/HK/54/98 in MDCK cells assessed as inhibition of virus-induced cytopathic effect after 48 hrs by crystal violet staining; type: functional, organism-based
Outline: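 H1N1 A/HK/54/98 infected MDCK cells at moi 2, with compound over a range of concentrations; supernatant taken at 48 h. Serial 2-fold dilutions were adsorbed 1 h onto MDCK cells (2 × 10^4/well), then incubated 4 days in MEM with 1 µg/mL TPCK-trypsin. CPE was read by formaldehyde fixation and crystal violet staining; TCID50 by Reed-Muench. Three independent experiments.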

Structure (SMILES)	Activity (Influenza A virus [1])	Activity (MDCK) [µM]	Activity (Influenza A virus [2])	Activity [3] [µM]	Activity (Influenza A virus [4])	Activity [5]	Activity (Mus musculus)	Activity (Influenza A virus [6])	Activity (Influenza A virus [7])	Activity (Influenza A virus [8])
Cc1ccccc1OC(=O)Nc1ccc(C(=O)O)c(O)c1	inactive	1.7	inactive	0.9						
Cc1nc(N)nc(O)c1CCCNc1ccc(/C=C/C(=O)CCl)cc1	Active	2.2	Active	1.1	Active	Active	Non-toxic	Active	Dose-dependent effect	Dose-dependent effect
CCOC(=O)C1=C[C@@H](OC(CC)CC)[C@H](NC(C)=O)[C@@H](N)C1	Active		Active		Active			Active		
CC[C@H](C)[C@H](NC(=O)[C@H](C)NC(=O)OCc1ccccc1)C(=O)O (Cbz-Ala-Ile-OH)	inactive		inactive	1						
C/C(=C\C(=O)N1c2ccccc2CC1c1c[nH]c2ccccc12)C(=O)O (centres undefined)	inactive	1.2	inactive	1						
CCOC(=O)C(O)C(=O)OCc1ccc2ccccc2n1 (centres undefined)	inactive	1.4	inactive	1						
Nc1nc(O)c2cc(CSc3ccc(C(=O)NC(CCC(=O)O)C(=O)O)cc3)ccc2n1 (centres undefined)		1.1		1.1						
Nc1nc(=O)c2cc(NCc3ccc(C(=O)NC(CCC(=O)O)C(=O)O)cc3)ccc2[nH]1 (centres undefined)	inactive	1.2	inactive	0.9						
O=C(O[C@H](C(=O)O)[C@H](OC(=O)c1ccccc1)C(=O)O)c1ccccc1	inactive	0.7	inactive	1.1						
O=C(O)CCC(=O)CCC(=O)c1ccc2ccccc2c1	inactive	1	inactive	1.1						
O=C(Nc1ccn(C2CCC(COC(c3ccccc3)(c3ccccc3)c3ccccc3)O2)c(=O)n1)c1ccccc1 (centres undefined)	inactive		inactive	0.8						
CCOC(=O)CNC(=O)CCC(NS(=O)(=O)c1ccc(C)cc1)C(=O)O (centres undefined)	inactive		inactive	0.8						
O=C(O)CCC(=O)NCC1CCCC(CNC(=O)CCC(=O)O)C1 (centres undefined)	inactive	1.3	inactive	0.9						
O=C(/C=C/c1ccc(O)c(O)c1)NCC(=O)NC(Cc1ccccc1)C(=O)O (centres undefined)	inactive	2.2	inactive	1.1						
Cc1nc(Nc2ccccc2)sc1C(=O)CC(=O)C(=O)NC1C2CC3CC(C2)CC1C3 (centres undefined)	inactive	1.5	inactive	1.1						
C[C@H](NC(=O)OCc1ccccc1)C(=O)N[C@@H](Cc1c[nH]c2ccccc12)C(=O)O (Cbz-Ala-Trp-OH)	inactive		inactive	0.9						
O=C(O)CCCCCNC(=O)OCc1ccccc1	inactive	1.5	inactive	0.9						
O=C(O)C(Cc1ccc(O)cc1)c1ccc(C(Cc2ccc(O)cc2)C(=O)O)cc1 (centres undefined)	inactive		inactive	0.1						
O=C(O)c1ccccc1C(=O)Nc1cc2c(cc1Br)-c1ccccc1C2=O	inactive	1.1	inactive	10						
Cc1cccc(OC(=O)Nc2ccc(C(=O)O)c(O)c2)c1	inactive	2.3	inactive	1						
CNC(=N)Nc1ccc(C(=O)O)cc1.O=S(=O)(O)O	inactive		inactive	0.7						
Nc1nc(=O)c2cc(CSc3ccc(C(=O)NC(CCC(=O)O)C(=O)O)cc3)ccc2[nH]1 (centres undefined)	inactive		inactive							
